A selection: hits, their analogues and other compounds. The true share with any hit is near 4.1%.
Dynein transport: blocks dynein driven cargo transport along microtubules; 220,000 tested, 0.47% active; z-score, hits read low; 3617.4 mouse cells, GR-EGFP nuclear translocation imaging; test concentration mostly 20 µM; stimulated with dexamethasone, 1 µM; active compounds read low;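 active = plate z-score of nuclear minus cytoplasmic receptor signal below a set negative limit, without overly bright fluorescence or cell loss, cut at about -3.5 in these data, passing the limit was not always enough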;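 also: z-score of nuclear minus cytoplasmic ring GR-EGFP intensity difference per well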
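Buffer or medium: tet-free, stripped-serum medium; reagent: dexamethasone at 1.0 µM final, 30 min; incubation: 48 h induction, 1 h compound, 30 min dex at 37 °C; measured by: formaldehyde fixation, Hoechst nuclear stain, 10x automated fluorescence imaging; read-out: nuclear-to-cytoplasmic GR-EGFP distribution per well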
Autophagy HCS: alters autophagy in cells; MEF GFP-LC3 puncta imaging; test concentration mostly 10 µM; calls only at 10 µM (by protocol); 190,000 tested, 0.98% active; AID 463193;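 active = percentage of spot-positive cells more than 3 SD above its plate mean, without a fluorescence outlier flag or 80% toxicity; inconclusive = no clear call, values can overlap the other calls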;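 also: spot-positive cell cutoff set from DMSO-treated cells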
KCC2 mod: modulates chloride dependent transport by human KCC2 | Q9H2X9 | KCC2 cells, thallium flux FluoZin-2 fluorescence | B-score of Tl+ flux slope (higher = more flux/activation; lower = inhibition) at 10 µM | 190,000 tested, 2.2% active;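 active = thallium flux slope and its plate-corrected score both differing from the plate sample mean at a set confidence after two filtering rounds, in either direction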;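 also: slope of fluorescence scaled to starting intensity during 10 to 20 s after thallium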
Target sequence (Q9H2X9 whole entry, looked up): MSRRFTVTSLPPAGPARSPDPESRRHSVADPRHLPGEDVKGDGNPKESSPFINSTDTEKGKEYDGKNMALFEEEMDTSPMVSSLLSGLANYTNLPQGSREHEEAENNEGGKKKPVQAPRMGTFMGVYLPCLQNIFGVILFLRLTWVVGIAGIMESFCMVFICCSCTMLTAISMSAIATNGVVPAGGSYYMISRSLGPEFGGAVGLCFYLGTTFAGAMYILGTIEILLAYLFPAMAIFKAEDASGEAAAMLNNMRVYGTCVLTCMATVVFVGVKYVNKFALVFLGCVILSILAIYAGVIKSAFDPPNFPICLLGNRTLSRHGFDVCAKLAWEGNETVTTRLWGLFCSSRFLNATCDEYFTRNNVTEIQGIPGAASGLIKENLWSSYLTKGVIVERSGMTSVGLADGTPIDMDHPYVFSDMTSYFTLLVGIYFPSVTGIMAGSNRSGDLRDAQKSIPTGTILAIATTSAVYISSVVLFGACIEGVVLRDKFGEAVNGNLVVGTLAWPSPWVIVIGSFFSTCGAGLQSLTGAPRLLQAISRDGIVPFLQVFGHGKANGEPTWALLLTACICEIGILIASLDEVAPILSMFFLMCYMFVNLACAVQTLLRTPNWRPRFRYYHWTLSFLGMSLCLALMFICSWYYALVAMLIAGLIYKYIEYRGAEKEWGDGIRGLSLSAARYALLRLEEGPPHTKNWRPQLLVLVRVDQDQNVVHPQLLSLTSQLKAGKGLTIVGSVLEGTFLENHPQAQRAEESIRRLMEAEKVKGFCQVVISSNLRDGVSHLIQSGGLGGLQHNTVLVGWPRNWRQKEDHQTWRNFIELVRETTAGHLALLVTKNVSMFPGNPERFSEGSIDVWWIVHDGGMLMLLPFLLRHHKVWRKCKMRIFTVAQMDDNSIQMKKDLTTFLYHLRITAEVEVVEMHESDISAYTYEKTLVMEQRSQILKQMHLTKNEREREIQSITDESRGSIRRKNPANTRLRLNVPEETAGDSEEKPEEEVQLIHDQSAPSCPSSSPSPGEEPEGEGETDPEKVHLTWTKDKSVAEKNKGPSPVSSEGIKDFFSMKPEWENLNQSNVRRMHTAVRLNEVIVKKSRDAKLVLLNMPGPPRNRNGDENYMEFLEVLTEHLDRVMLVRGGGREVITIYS
DTT redox prof: compounds producing H2O2 with reducing agent – biochemical, NIH compound library profiling, artefact control for MLSCN library redox annotation, primary screen; activation, % at 10 µM; DTT-dependent redox cycling H2O2, phenol red/HRP absorbance; 100% = 100 µM peroxide control, 0% = buffer; 200,000 tested, 0.03% active;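 active = activation of at least 50% relative to the plate's high and low controls in the primary single-dose screen; inactive = activation below 50%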;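 also: compound incubated with DTT at 0.8 mM final as the reducing agent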
ROMK primary: modulators of human ROMK potassium channel | 130,000 tested, 2% active | AID 1918 | P48048 | Tet-inducible ROMK, thallium flux fluorescence; actives lie on both sides | B-score at 10 µM;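 active = signal ratio slope over the read window, or its plate-corrected B-score, at least 3 SD from the plate mean, either direction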;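 also: B-score of the F/F0 ratio slope over 7 to 12 s after thallium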
KCC2 secondary: KCC2 (human) modulation, secondary assay; 3,700 tested, 15% active; normalised thallium flux (F/F0 slope) at 10 µM; AID 1713; shares compounds with KCC2 mod; HEK293-KCC2, thallium flux, FluoZin2 fluorescence; active compounds read high;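 active = thallium flux slope above the same plate's solvent-only control mean plus 3 SD; inconclusive = the two replicate wells disagree; inactive = no significant difference from solvent-only control wells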
KCC2 bumet counter: thallium flux despite bumetanide block in KCC2 cells, secondary assay 3; shares compounds with KCC2 mod; HEK293-KCC2 + bumetanide/ouabain, thallium flux FluoZin2; active compounds read high; normalized thallium flux at 10 µM; 3,700 tested, 49% active; AID 1714;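 active = thallium entry rate above the same plate's blocked-transporter control wells by more than 3 SD; inconclusive = the two repeat wells disagree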;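 also: raw slope of fluorescence over initial fluorescence between 10 and 20 s after thallium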
KCC2 sec2: confirmation of human KCC2 transport modulators; shares compounds with KCC2 mod; HEK293-KCC2, thallium flux FluoZin2 fluorescence; actives lie on both sides; F/F0 rise rate, 10–20 s post-thallium; normalized thallium flux at 10 µM; 3,700 tested, 23% active; AID 1715;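 active = thallium flux slope more than 3 SD above or below the plate's solvent-only control mean, mostly below; inconclusive = the two repeat wells disagreed; inactive = no significant shift from solvent-only controls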;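 also: raw slope with 0.1% DMSO as baseline and bumetanide as block control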
HEK293 Tl flux: acts in parental HEK cells, KCC2 counter-screen; HEK293 parental cells, thallium flux FluoZin2, ouabain; baseline-ratio fluorescence slope, 10–20 s after thallium; thallium flux rate (normalised fluorescence) at 10 µM; 3,700 tested, 46% active; shares compounds with KCC2 mod;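 active = thallium flux rate significantly above the same plate's solvent-only control wells, beyond their mean plus 3 SD; inconclusive = the two replicate wells gave conflicting results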
KCC2 ouabain: KCC2 (human) modulation, ouabain retest; shares compounds with KCC2 mod; HEK293-KCC2, thallium flux FluoZin2 fluorescence; bidirectional: low = inhibitor, high = activator; raw Tl+ flux slope (below DMSO = inhibition, above = activation) at 10 µM; 3,700 tested, 48% active; AID 1717;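 active = thallium flux slope beyond 3 SD from same-plate DMSO control mean in most replicates, usually higher, sometimes lower; inconclusive = repeat tests gave conflicting results; inactive = no significant difference from controls in most replicates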;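 also: slope of initial-normalized fluorescence between seconds 10 and 20 after thallium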
HEK counter2: counter-screen for KCC2 modulators: effect in parental HEK293 cells. thallium flux slope at 10 µM. AID 1718. shares compounds with KCC2 mod. 3,700 tested, 33% active. thallium flux FluoZin-2 fluorescence slope;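 active = thallium flux slope above the same plate's solvent-control mean plus 3 SD in both duplicate wells; inconclusive = duplicate wells that disagreed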;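 also: run without ouabain in cells lacking the KCC2 cotransporter; slope of fluorescence scaled to its starting value between 10 and 20 s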
* = called active by the depositor; i = inactive; ? = inconclusive; . = no result shown.

SMILES	Dynein transport	Autophagy HCS	KCC2 mod	DTT redox prof	ROMK primary	KCC2 secondary	KCC2 bumet counter	KCC2 sec2	HEK293 Tl flux	KCC2 ouabain	HEK counter2
COc1ccc(/C=C/C(=O)Nc2ccc(OC)nc2)cc1	-0.19	i	0.91	0	0.51	.	.	.	.	.	.
COC(=O)C(CCSC)NS(=O)(=O)c1ccc(Cl)cc1 (stereo unspecified)	-0.39	i	0.64	0	-0.078	.	.	.	.	.	.
CC(=O)OCC1(C)CN(c2ccccc2)N(C(=O)c2ccc(F)cc2)C1=O (stereo unspecified)	0.16	i	-0.77	-2	0.64	.	.	.	.	.	.
O=C(COc1ccc(Br)cc1Br)NC(=S)Nc1cccc(CO)c1	2.2	i	.	0	-0.49	.	.	.	.	.	.
COc1cccc([C@@H]2Oc3ccc(OC)cc3C(=O)[C@H]2OC(=O)NCc2ccc3c(c2)OCO3)c1	-0.38	i	42*	0	2.2	0.0061	0.058*	0.064*	0.068*	0.055*	0.051*
COc1ccc(OC)c(NC(=O)C(Sc2ccccc2)c2ccccc2)c1 (stereo unspecified)	-0.029	i	.	0	.	0.016	0.0036	0.03	0.007	0.016	0.0094
Cc1ccc(SC[C@H](CC(C)C)N2CCN(C)CCC2=O)cc1	-0.32	.	0.41	.	.	.	.	.	.	.	.
Cn1c(CSc2nc3ccccc3s2)nnc1SCC(=O)NCc1ccccn1	-0.52	i	-4*	1	0.47	0.0069	0.0044	0.03	0.0074	?	0.0095
COC(=O)N/N=C/c1cn(Cc2ccc(F)cc2)c2ccccc12	-0.58	.	0.57	.	.	.	.	.	.	.	.
O=C(NNC(=S)Nc1ccc(Cl)cc1)c1ccccc1OC(F)F	-0.52	i	5.2*	0	-2.1	0.0071	0.023*	0.033	0.02*	0.029*	0.013*
CCCCNC(=S)N/N=C/c1ccc(OCC(=O)Nc2c(C)cc(C)cc2C)c(OC)c1	0.29	i	0.88	1	.	.	.	.	.	.	.
C=CCN(C(=O)CSC1=NC(=O)CN1C(C)=O)c1nc(C)c(-c2ccccc2)s1	-2.8	i	10*	-2	-0.93	0.0076	0.023*	0.036	0.022*	0.03*	0.019*
Cc1cc(C(=O)NNC(=O)c2cccc(Cl)c2)no1	1.4	.	7.4*	.	.	0.0068	0.014*	0.032	0.014*	?	0.018*
Cc1ccc(O)c(C2=NNC(c3ccc(Cl)cc3)C2)c1 (stereo unspecified)	-0.5	.	8.6*	.	.	0.0094	0.016*	0.033	0.013*	0.027	?
Cc1cccc(OCc2n[nH]c(=S)n2C2CCCCC2)c1	0.36	i	-0.06	-2	-0.059	.	.	.	.	.	.
Oc1ccc(Cl)cc1C1=NNC(c2cccs2)C1 (stereo unspecified)	-0.41	.	68*	.	.	0.01	0.098*	?	0.061*	0.077*	0.023*
CCN(CC)c1ccc(NC(=S)NC(=O)c2cccs2)cc1	-1	i	21*	0	0.29	0.016*	0.079*	0.038	0.084*	0.051*	0.02*
